Measured values pooled from the literature.
Each line is one published result; the experiments were not run side by side.
Target: Calcium/calmodulin-dependent protein kinase type II subunit delta (CAMK2D, Homo sapiens, UniProt Q13557)

SMILES | assay | setting | quantity | value
O=C1NC(c2ccccn2)Sc2ccccc21 (stereo not drawn) | cell-free assay, competition with immobilised ligand | 1 µM | remaining binding | 75%
c1ccc(CNc2nc(N3CCOc4ccccc43)nc3c2CCCC3)cc1 | target engagement in cells, inhibitor, chemoproteomics | 20 mM | inhibition | -17.7%
C#Cc1cccc(Nc2ncnc3cc(OCCOC)c(OCCOC)cc23)c1 | cell-free assay | 0.5 µM | remaining signal | 95.1%
O=C(Nc1cnn(-c2csc(C(=O)NC3COC3)c2)c1)Nc1c(F)cccc1Cl | enzyme activity, inhibitor | 5 µM | remaining activity | 93.5%
NS(=O)(=O)c1cc(NC(=O)C2(c3ccccc3Cl)CC2)ccc1Oc1cccc(Cl)c1 | cell-free assay, competition with immobilised ligand | 1 µM | remaining binding | 100%
COc1cc2ncnc(Nc3ccc(Oc4ccccc4)c(C)c3C)c2cc1OC | enzyme activity, inhibitor | 1 µM | inhibition | 2%
COc1cccc(CNC(=O)c2nc3scc(COCc4ccc(C(=O)O)cc4)c3c(=O)[nH]2)c1 | cell-free assay, competition with immobilised ligand | 1 µM | remaining binding | 100%
CCCS(=O)(=O)Nc1ccc(F)c(C(=O)c2c[nH]c3ncc(-c4ccc(Cl)cc4)cc23)c1F | enzyme activity, inhibitor | 1 µM | inhibition | < 10%
O=C(NS(=O)(=O)c1ccc(NCC2CCOCC2)c([N+](=O)[O-])c1)c1ccc(N2CCN(Cc3ccc(C(F)(F)F)cc3-c3ccc(Cl)cc3)CC2)cc1Oc1cnc2[nH]ccc2c1 | cell-free assay, competition with immobilised ligand | 1 µM | remaining binding | 100%
Cc1ccc(NC(=O)c2ccc(C)c(C(F)(F)F)c2)cc1C#Cc1nn(C2CCC(O)CC2)c2ncnc(N)c12 (stereo not drawn) | cell-free assay | 10 µM | remaining signal | 89%
COc1cc(Cl)c(C(=O)N[C@@H](CN[C@H]2CC[C@@H](N)CC2)Cc2ccc(C#N)cc2)cc1-c1ccc(CN[C@H](C)c2ccc(C)cc2)o1 | enzyme activity, inhibitor | 1 µM | remaining activity | 100%
CNC(=O)c1cc(Oc2ccc(NC(=O)Nc3ccc(Cl)c(C(F)(F)F)c3)cc2)ccn1 | enzyme activity, inhibitor | 0.3 µM | inhibition | 56%
O=C(Nc1cnn(-c2csc(C(=O)NC3COC3)c2)c1)Nc1ccccc1Cl | enzyme activity, inhibitor | 5 µM | remaining activity | 103%
Cc1cnc(NC2CCOCC2)nc1-n1cnc(C(=O)NC(CN)c2cc(F)cc(Cl)c2)c1 (stereo not drawn) | enzyme activity, inhibitor, radiometric | 1 µM | remaining activity | 91%
Nc1c(C(=O)NCc2ccc(C(=O)NCCCC3CCCCC3)cc2)cnn1-c1ccccc1 | cell-free assay, competition with immobilised ligand | 0.1 µM | remaining binding | 100%
CN1CC(Oc2cnc(C#N)cc2-c2ccn3nc(NC(=O)C4CC4)cc3c2)C1 | enzyme activity, inhibitor | 1 µM | inhibition | -3%
Cc1ccc(Nc2nccc(N(C)c3ccc4c(C)n(C)nc4c3)n2)cc1S(N)(=O)=O | enzyme activity, inhibitor | 0.3 µM | inhibition | 63%
O=C(NCc1ncc(C(F)(F)F)cc1Cl)c1ccc2c(c1)C1(CCS(=O)(=O)CC1)[C@H](C1CC1)N2S(=O)(=O)c1ccc(F)cc1 | cell-free assay, competition with immobilised ligand | 1 µM | remaining binding | 100%
CC(C)(C)c1nc(-c2cccc(NS(=O)(=O)c3c(F)cccc3F)c2F)c(-c2ccnc(N)n2)s1 | enzyme activity, inhibitor, radiometric | 1 µM | remaining activity | 97%
Cc1ccc(C(=O)NCc2ccsc2)cc1C#Cc1cn(C(C)C)c2ncnc(N)c12 | enzyme activity, inhibitor | 1 µM | activity vs control | 102%
C[C@@H]1CCN(C(=O)CC#N)C[C@@H]1N(C)c1ncnc2[nH]ccc12 | cell-free assay | 0.5 µM | remaining signal | 98.2%
CCN(CC)CCNC(=O)c1c(C)[nH]c(/C=C2\C(=O)Nc3ccc(F)cc32)c1C | enzyme activity, inhibitor | 0.3 µM | inhibition | 92%
CC(C)c1ccc(NC(=O)c2cccs2)c(-c2nc3ccccc3[nH]c2=O)c1 | enzyme activity, inhibitor | 1 µM | activity vs control | 102%
CC(C)(O)c1cncc(-c2nc3ccc(F)cc3n2C2CC2)c1 | cell-free assay, competition with immobilised ligand | 1 µM | remaining binding | 100%
O=C1NC(=O)c2cc(Nc3ccc(F)cc3)c(Nc3ccc(F)cc3)cc21 | cell-free assay | 0.5 µM | remaining signal | 97.9%
CSc1cccnc1N1CCN(Cc2nc3ccccc3[nH]2)CC1 | cell-free assay, competition with immobilised ligand | 1 µM | remaining binding | 100%
N#CCCc1ccc2c(c1)-c1[nH]c3ccc([N+](=O)[O-])cc3c1CC(=O)N2 | cell-free assay | 0.5 µM | remaining signal | 57.8%
